Laboratory results reported in ChEMBL document CHEMBL4480447, “Acrotrione: An Oxidized Xanthene from the Roots of Acronychia pubescens” (J Nat Prod, 2019).

Tested on: Plasmodium falciparum
Experiment: Antiplasmodial activity against drug-resistant Plasmodium falciparum Dd2 ring stage forms assessed as inhibition of parasite growth after 72 hrs by DAPI staining-based confocal microscopic analysis
Assay type: functional, organism-based
Settings: Dd2, 72 h
Procedure, shortened: (§1)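 Compounds from 10 mM DMSO stocks, 16-point dose-response, 40 μM to 0.4 nM final. Incubation 72 h at 37 °C, 90% N2/5% CO2/5% O2. DAPI stain, confocal imaging. Percent inhibition normalized to puromycin 5 μM and 0.4% DMSO controls; IC50 by four-parameter logistic fit.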

For `COc1c(CC=C(C)C)c2c(c(O)c1C(C)=O)[C@H](CC(C)C)[C@H]1C(=O)C(C(C)=O)=C3O[C@@H](C(C)(C)O)C[C@@]3(O)[C@@]1(O)O2`, which IC50 is on record?
Its IC50 is 4700 nM.

Which IC50 does the source give for `COc1c(CC=C(C)C)c(O)cc(O)c1C(C)=O` here?
The IC50 was 3100 nM.

With `C[C@H]1[C@H](OC(=O)CCC(=O)O)O[C@@H]2O[C@@]3(C)CC[C@H]4[C@H](C)CC[C@@H]1[C@@]24OO3` [ARTESUNATE] as the compound, how does the IC50 read?
Its IC50 is 3.3 nM.

With `COc1ccc(C[C@H](N)C(=O)N[C@H]2[C@@H](O)[C@H](n3cnc4c(N(C)C)ncnc43)O[C@@H]2CO)cc1` [PUROMYCIN] as the compound, how does the IC50 read?
The IC50 was 74.7 nM.

For `COc1ccc2nc3cc(Cl)ccc3c(Nc3cc(CN4CCCC4)c(O)c(CN4CCCC4)c3)c2n1` [PYRONARIDINE], which IC50 is on record?
The IC50 was 11 nM.

Tested on: Plasmodium falciparum
Experiment: Antiplasmodial activity against drug-resistant Plasmodium falciparum Dd2 ring stage forms assessed as inhibition of parasite growth at 40 uM after 72 hrs by DAPI staining-based confocal microscopic analysis
Assay type: functional
Settings: Dd2, 72 h, read-out: GI
Procedure, shortened: as §1

Which inhibition of growth at 40 µM does the source give for `COc1c(CC=C(C)C)c(O)c(C=O)c(O)c1C(C)=O` [ACRONYCULATIN A] here?
Its inhibition of growth at 40 µM is 19.8%.

Tested on: not listed separately
Experiment: Selectivity ratio of IC50 for Plasmodium falciparum Dd2 ring stage forms to IC50 for Plasmodium falciparum 3D7 ring stage forms
Assay type: functional
Settings: not given
Procedure, shortened: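 Sixteen-point dose-response, 40 μM to 0.4 nM final. Fit is four-parameter logistic on percent inhibition normalized to puromycin (5 μM) and 0.4% DMSO. Ratio is Dd2 IC50 over 3D7 IC50.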

For `COc1c(CC=C(C)C)c2c(c(O)c1C(C)=O)[C@H](CC(C)C)[C@H]1C(=O)C(C(C)=O)=C3O[C@@H](C(C)(C)O)C[C@@]3(O)[C@@]1(O)O2`, which “Ratio IC50” value is on record?
Its value is 1.7.

With `COc1c(CC=C(C)C)c(O)cc(O)c1C(C)=O` as the compound, how does the “Ratio IC50” value read?
Its value is 1.7.

With `C[C@H]1[C@@H](O)O[C@@H]2O[C@@]3(C)CC[C@H]4[C@H](C)CC[C@@H]1[C@@]24OO3` [ARTENIMOL] as the compound, how does the “Ratio IC50” value read?
The value was 1.8.

With `COc1ccc(C[C@H](N)C(=O)N[C@H]2[C@@H](O)[C@H](n3cnc4c(N(C)C)ncnc43)O[C@@H]2CO)cc1` [PUROMYCIN] as the compound, how does the “Ratio IC50” value read?
Its value is 1.1.

For `COc1ccc2nc3cc(Cl)ccc3c(Nc3cc(CN4CCCC4)c(O)c(CN4CCCC4)c3)c2n1` [PYRONARIDINE], which “Ratio IC50” value is on record?
Its value is 1.3.

Tested on: not listed separately
Experiment: Selectivity index, ratio of IC50 for HEK293 cells to IC50 for drug-sensitive Plasmodium falciparum 3D7 ring stage forms
Assay type: toxicity
Settings: human; read-out: Ratio IC50

With `COc1ccc(C[C@H](N)C(=O)N[C@H]2[C@@H](O)[C@H](n3cnc4c(N(C)C)ncnc43)O[C@@H]2CO)cc1` [PUROMYCIN] as the compound, how does the selectivity ratio read?
Its selectivity ratio is 9.9.

With `COc1ccc2nc3cc(Cl)ccc3c(Nc3cc(CN4CCCC4)c(O)c(CN4CCCC4)c3)c2n1` [PYRONARIDINE] as the compound, how does the selectivity ratio read?
The selectivity ratio was 246.

Tested on: Plasmodium falciparum
Experiment: Antiplasmodial activity against drug-sensitive Plasmodium falciparum 3D7 ring stage forms assessed as inhibition of parasite growth after 72 hrs by DAPI staining-based confocal microscopic analysis
Assay type: functional, organism-based
Settings: 3D7, 72 h

With `COc1c(CC=C(C)C)c2c(c(O)c1C(C)=O)[C@H](CC(C)C)[C@H]1C(=O)C(C(C)=O)=C3O[C@@H](C(C)(C)O)C[C@@]3(O)[C@@]1(O)O2` as the compound, how does the IC50 read?
The IC50 was 2700 nM.

For `COc1c(CC=C(C)C)c(O)cc(O)c1C(C)=O`, which IC50 is on record?
The IC50 was 1800 nM.

Which IC50 does the source give for `COc1ccc(C[C@H](N)C(=O)N[C@H]2[C@@H](O)[C@H](n3cnc4c(N(C)C)ncnc43)O[C@@H]2CO)cc1` [PUROMYCIN] here?
The IC50 was 70.2 nM.

For `CCc1nc(N)nc(N)c1-c1ccc(Cl)cc1` [PYRIMETHAMINE], which IC50 is on record?
Its IC50 is 7.7 nM.

Which IC50 does the source give for `COc1ccc2nc3cc(Cl)ccc3c(Nc3cc(CN4CCCC4)c(O)c(CN4CCCC4)c3)c2n1` [PYRONARIDINE] here?
The IC50 was 8.2 nM.

Tested on: HEK293
Experiment: Cytotoxicity against HEK293 cells after 72 hrs by resazurin dye-based fluorescence assay
Assay type: cell-based
Settings: Homo sapiens, HEK293, 72 h
Procedure, shortened: (§2)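 HEK293 cells kept in DMEM with 10% FBS. Exposed to compound for 72 h at 37 °C, 5% CO2; 16-point dose-response, 40 μM to 0.4 nM final, three concentrations per log, from 10 mM DMSO stocks. Medium then replaced with 44 μM resazurin; fluorescence read after 5−6 h (ex/em 530/595 nm). Data normalized to puromycin (5 μM) and 0.4% DMSO controls; IC50 from four-parameter logistic fit.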

For `COc1ccc(C[C@H](N)C(=O)N[C@H]2[C@@H](O)[C@H](n3cnc4c(N(C)C)ncnc43)O[C@@H]2CO)cc1` [PUROMYCIN], which IC50 is on record?
The IC50 was 694 nM.

For `COc1ccc2nc3cc(Cl)ccc3c(Nc3cc(CN4CCCC4)c(O)c(CN4CCCC4)c3)c2n1` [PYRONARIDINE], which IC50 is on record?
Its IC50 is 1990 nM.

Tested on: not listed separately
Experiment: Cytotoxicity against HEK293 cells assessed as growth inhibition after 72 hrs by resazurin dye-based fluorescence assay relative to control
Assay type: cell-based
Parameters: concentration or dose not given beside the values
Settings: human, read-out: GI
Procedure, shortened: as §2

With `COc1c(CC=C(C)C)c2c(c(O)c1C(C)=O)[C@H](CC(C)C)[C@H]1C(=O)C(C(C)=O)=C3O[C@@H](C(C)(C)O)C[C@@]3(O)[C@@]1(O)O2` as the compound, how does the inhibition at 72 h read?
The inhibition at 72 h was 80.7%.

For `COc1c(CC=C(C)C)c(O)cc(O)c1C(C)=O`, which inhibition at 72 h is on record?
The inhibition at 72 h was 79.1%.

Which inhibition at 72 h does the source give for `COc1c(CC=C(C)C)c(O)c(C=O)c(O)c1C(C)=O` [ACRONYCULATIN A] here?
The inhibition at 72 h was 7.4%.

With `C[C@H]1[C@@H](O)O[C@@H]2O[C@@]3(C)CC[C@H]4[C@H](C)CC[C@@H]1[C@@]24OO3` [ARTENIMOL] as the compound, how does the inhibition at 72 h read?
The inhibition at 72 h was 41.1%.

Which inhibition at 72 h does the source give for `C[C@H]1[C@H](OC(=O)CCC(=O)O)O[C@@H]2O[C@@]3(C)CC[C@H]4[C@H](C)CC[C@@H]1[C@@]24OO3` [ARTESUNATE] here?
Its inhibition at 72 h is 62.5%.

Which inhibition at 72 h does the source give for `CCN(CC)CCCC(C)Nc1ccnc2cc(Cl)ccc12` (stereo not drawn) [CHLOROQUINE] here?
Its inhibition at 72 h is 53.2%.

Which inhibition at 72 h does the source give for `CCc1nc(N)nc(N)c1-c1ccc(Cl)cc1` [PYRIMETHAMINE] here?
The inhibition at 72 h was 52%.

Tested on: Plasmodium falciparum
Experiment: Antiplasmodial activity against drug-sensitive Plasmodium falciparum 3D7 ring stage forms assessed as inhibition of parasite growth at 40 uM after 72 hrs by DAPI staining-based confocal microscopic analysis
Assay type: functional
Settings: 3D7, 72 h, read-out: GI
Procedure, shortened: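 Exposed to compound for 72 h at 37 °C under 90% N2/5% CO2/5% O2. DAPI staining followed by confocal imaging. Percent inhibition normalized to puromycin (5 μM) and 0.4% DMSO controls.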

For `COc1c(CC=C(C)C)c(O)c(C=O)c(O)c1C(C)=O` [ACRONYCULATIN A], which inhibition of growth at 40 µM is on record?
Its inhibition of growth at 40 µM is 37.5%.
